Measured values published in ChEMBL document CHEMBL1126849, “Synthesis of A-ring fluorinated derivatives of (17 alpha,20E/Z)-[125I]iodovinylestradiols: effect on receptor binding and receptor-mediated target tissue uptake” (J Med Chem, 1993).

What was measured:
Rattus norvegicus [1] = assay: Biodistribution in thyroid of immature female rat after 1 hr administration of 3 micro Ci (111 kBq) in the absence of 60 microg estradiol; type: ADME, organism-based, Thyroid gland; conditions: in vivo
Method in brief: (§1)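 Immature female Long Evans rats (21–24 days, 45–70 g), three to five per group, given 125I-labeled steroid (3 μCi, 111 kBq) by lateral tail vein without anesthesia. Vehicle: ethanol diluted in saline with 1% Tween-80, final ethanol 9%, 0.22 μm filtered. +E2 groups received 60 μg unlabeled estradiol co-injected. Killed under ether at set times; tissues KCl-washed, blotted, weighed, gamma counted; %ID/g, mean with SE.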

Rattus norvegicus [2] = assay: Biodistribution in liver of immature female rat after 1 hr administration of 3 micro Ci (111 kBq) in the absence of 60 microg estradiol; type: ADME, organism-based; conditions: in vivo
Method in brief: (§2)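 Immature female Long Evans rats (21–24 days, 45–70 g), unanesthetized in retention cages, given 3 µCi (111 kBq) 125I-labeled steroid i.v. via lateral tail vein. Vehicle was ethanol diluted in saline containing 1% Tween-80, giving 9% ethanol final. The blocking group received 60 µg unlabeled estradiol co-injected. Rats were killed under ether by axillary bleeding, and tissues were KCl-washed and gamma-counted. Data are %ID/g, mean ± SE, n=3–5.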

Rattus norvegicus [3] = assay: Biodistribution in fat of immature female rat after 1 hr administration of 3 micro Ci (111 kBq) in the absence of 60 microg estradiol; type: ADME, organism-based, Adipose tissue; conditions: in vivo; method in brief: as §2
Rattus norvegicus [4] = assay: Biodistribution in lungs of immature female rat after 1 hr administration of 3 micro Ci (111 kBq) in the presence of (+E2); type: ADME, organism-based, Lung; conditions: in vivo; method in brief: as §2
Rattus norvegicus [5] = assay: Biodistribution in thyroid of immature female rat after 12 hour administration of 3 micro Ci (111 kBq) in the absence of 60 microg estradiol; type: ADME, organism-based, Thyroid gland; conditions: in vivo; method in brief: as §1
Rattus norvegicus [6] = assay: Biodistribution in uterus / blood of immature female rat after 3 hour administration of 3 micro Ci (111 kBq) in the absence of 60 microg estradiol; type: ADME, organism-based; conditions: in vivo
Method in brief: (§3)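 Same in vivo procedure: immature female Long Evans rats (21–24 days), three to five per group, 3 μCi (111 kBq) tracer i.v. via tail vein in 9% ethanol/saline/1% Tween-80, ± 60 μg estradiol co-injected at 1 h. Uterus %ID/g (gamma counting) divided by blood, or by nontarget organ (muscle, spleen, lungs), %ID/g to give ratios.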

Rattus norvegicus [7] = assay: Biodistribution in kidney of immature female rat after 1 hr administration of 3 micro Ci (111 kBq) in the absence of 60 microg estradiol; type: ADME, organism-based; conditions: in vivo; method in brief: as §2
[8] = target: Estrogen receptor (Mus musculus) (UniProt O08537+P19785); assay: Relative binding affinity (RBA) against murine cytoplasmic estrogen receptor incubated at 0-4 degree Celsius for 18 hours; type: protein assay
Chain of Estrogen receptor (Mus musculus) (O08537 whole entry, looked up): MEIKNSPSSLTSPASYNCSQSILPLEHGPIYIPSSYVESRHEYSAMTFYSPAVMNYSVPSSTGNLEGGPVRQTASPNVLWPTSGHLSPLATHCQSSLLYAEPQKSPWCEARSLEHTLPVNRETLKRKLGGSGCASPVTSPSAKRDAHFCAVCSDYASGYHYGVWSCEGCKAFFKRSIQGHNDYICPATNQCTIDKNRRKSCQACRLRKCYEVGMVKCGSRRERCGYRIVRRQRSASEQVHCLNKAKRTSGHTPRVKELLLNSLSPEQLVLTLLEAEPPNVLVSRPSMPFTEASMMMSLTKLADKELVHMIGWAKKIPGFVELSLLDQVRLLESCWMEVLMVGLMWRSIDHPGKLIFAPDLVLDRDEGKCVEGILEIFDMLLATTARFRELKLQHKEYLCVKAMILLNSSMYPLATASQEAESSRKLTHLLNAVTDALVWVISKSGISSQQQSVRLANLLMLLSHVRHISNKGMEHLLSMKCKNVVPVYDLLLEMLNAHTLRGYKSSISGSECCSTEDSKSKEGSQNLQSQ
Chain of Estrogen receptor (Mus musculus) (P19785 whole entry, looked up): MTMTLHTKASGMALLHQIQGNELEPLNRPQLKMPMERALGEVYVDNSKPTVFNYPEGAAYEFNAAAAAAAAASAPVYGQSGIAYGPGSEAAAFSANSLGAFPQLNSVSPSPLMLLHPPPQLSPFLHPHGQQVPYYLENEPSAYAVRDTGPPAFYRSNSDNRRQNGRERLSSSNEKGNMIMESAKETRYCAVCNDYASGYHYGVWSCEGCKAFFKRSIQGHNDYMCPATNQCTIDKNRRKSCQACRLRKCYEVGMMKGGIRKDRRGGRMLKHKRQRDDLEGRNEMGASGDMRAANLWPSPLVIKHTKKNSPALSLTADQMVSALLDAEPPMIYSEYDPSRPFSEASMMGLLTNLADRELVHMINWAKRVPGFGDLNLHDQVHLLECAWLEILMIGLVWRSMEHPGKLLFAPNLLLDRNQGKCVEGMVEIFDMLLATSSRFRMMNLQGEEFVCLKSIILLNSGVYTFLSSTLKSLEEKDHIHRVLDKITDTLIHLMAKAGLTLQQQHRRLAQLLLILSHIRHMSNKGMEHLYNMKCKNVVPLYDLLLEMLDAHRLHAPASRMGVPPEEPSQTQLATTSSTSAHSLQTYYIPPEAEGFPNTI
Method in brief: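 Competitive binding on murine uterine cytoplasmic extract with 20 nM [3H]estradiol and competitor steroids at 2 nM–20 μM, incubated 18 h at 0–4 °C. RBA = 100 × ratio of […] concentration giving 50% competition for specific binding. Mean of three experiments with SD.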

Rattus norvegicus [9] = assay: Biodistribution in uterus / spleen, muscle, lungs of immature female rat after 5 hour administration of 3 micro Ci (111 kBq) in the absence of 60 microg estradiol; type: ADME, organism-based; conditions: in vivo
Method in brief: (§4)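 Immature female Long Evans rats (21–24 days, 45–70 g), 3–5 per group, unanesthetized in retention cages, given 3 μCi (111 kBq) 125I-labeled steroid by lateral tail vein. Vehicle: ethanol diluted with saline containing 1% Tween-80, final ethanol 9%. +E2 group co-injected 60 μg unlabeled estradiol (1 h only). Killed under ether; tissues KCl-washed, weighed, gamma-counted. Output: %ID/g (mean, SE) and uterus to blood or nontarget (muscle, spleen, lungs) ratios.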

Rattus norvegicus [10] = assay: Biodistribution in uterus / spleen, muscle, lungs of immature female rat after 1 hr administration of 3 micro Ci (111 kBq) in the absence of 60 microg estradiol; type: ADME, organism-based; conditions: in vivo; method in brief: as §3
Rattus norvegicus [11] = assay: Biodistribution in uterus / blood of immature female rat after 12 hour administration of 3 micro Ci (111 kBq) in the absence of 60 microg estradiol; type: ADME, organism-based; conditions: in vivo; method in brief: as §3
Rattus norvegicus [12] = assay: Biodistribution in uterus / spleen, muscle, lungs of immature female rat after 12 hour administration of 3 micro Ci (111 kBq) in the absence of 60 microg estradiol; type: ADME, organism-based; conditions: in vivo; method in brief: as §4
Rattus norvegicus [13] = assay: Biodistribution in fat of immature female rat after 3 hour administration of 3 micro Ci (111 kBq) in the absence of 60 microg estradiol; type: ADME, organism-based, Adipose tissue; conditions: in vivo; method in brief: as §2
Rattus norvegicus [14] = assay: Biodistribution in muscle of immature female rat after 1 hr administration of 3 micro Ci (111 kBq) in the absence of 60 microg estradiol; type: ADME, organism-based, Muscle tissue; conditions: in vivo; method in brief: as §1
Rattus norvegicus [15] = assay: Biodistribution in fat of immature female rat after 12 hour administration of 3 micro Ci (111 kBq) in the absence of 60 microg estradiol; type: ADME, organism-based, Adipose tissue; conditions: in vivo; method in brief: as §2
Rattus norvegicus [16] = assay: Biodistribution in uterus of immature female rat after 12 hour administration of 3 micro Ci (111 kBq) in the absence of 60 microg estradiol; type: ADME, organism-based; conditions: in vivo; method in brief: as §4
Rattus norvegicus [17] = assay: Biodistribution in lungs of immature female rat after 5 hour administration of 3 micro Ci (111 kBq) in the absence of 60 microg estradiol; type: ADME, organism-based, Lung; conditions: in vivo; method in brief: as §1
Rattus norvegicus [18] = assay: Biodistribution in muscle of immature female rat after 5 hour administration of 3 micro Ci (111 kBq) in the absence of 60 microg estradiol; type: ADME, organism-based, Muscle tissue; conditions: in vivo; method in brief: as §1
Rattus norvegicus [19] = assay: Biodistribution in spleen of immature female rat after 3 hour administration of 3 micro Ci (111 kBq) in the absence of 60 microg estradiol; type: ADME, organism-based; conditions: in vivo; method in brief: as §1
Rattus norvegicus [20] = assay: Biodistribution in liver of immature female rat after 5 hour administration of 3 micro Ci (111 kBq) in the absence of 60 microg estradiol; type: ADME, organism-based; conditions: in vivo; method in brief: as §2
Rattus norvegicus [21] = assay: Biodistribution in kidney of immature female rat after 1 hr administration of 3 micro Ci (111 kBq) in the presence of (+E2); type: ADME, organism-based; conditions: in vivo; method in brief: as §2
Rattus norvegicus [22] = assay: Biodistribution in lungs of immature female rat after 1 hr administration of 3 micro Ci (111 kBq) in the absence of 60 microg estradiol; type: ADME, organism-based, Lung; conditions: in vivo; method in brief: as §2
Rattus norvegicus [23] = assay: Biodistribution in lungs of immature female rat after 12 hour administration of 3 micro Ci (111 kBq) in the absence of 60 microg estradiol; type: ADME, organism-based, Lung; conditions: in vivo; method in brief: as §1
Rattus norvegicus [24] = assay: Biodistribution in fat of immature female rat after 1 hr administration of 3 micro Ci (111 kBq) in the presence of (+E2); type: ADME, organism-based, Adipose tissue; conditions: in vivo; method in brief: as §2
Rattus norvegicus [25] = assay: Biodistribution in blood of immature female rat after 3 hour administration of 3 micro Ci (111 kBq) in the absence of 60 microg estradiol; type: ADME, organism-based; conditions: in vivo; method in brief: as §2
Rattus norvegicus [26] = assay: Biodistribution in muscle of immature female rat after 1 hr administration of 3 micro Ci (111 kBq) in the presence of (+E2); type: ADME, organism-based, Muscle tissue; conditions: in vivo; method in brief: as §1
Rattus norvegicus [27] = assay: Biodistribution in muscle of immature female rat after 12 hour administration of 3 micro Ci (111 kBq) in the absence of 60 microg estradiol; type: ADME, organism-based, Muscle tissue; conditions: in vivo; method in brief: as §1
Rattus norvegicus [28] = assay: Biodistribution in liver of immature female rat after 3 hour administration of 3 micro Ci (111 kBq) in the absence of 60 microg estradiol; type: ADME, organism-based; conditions: in vivo; method in brief: as §2
Rattus norvegicus [29] = assay: Biodistribution in kidney of immature female rat after 3 hour administration of 3 micro Ci (111 kBq) in the absence of 60 microg estradiol; type: ADME, organism-based; conditions: in vivo; method in brief: as §2
Rattus norvegicus [30] = assay: Biodistribution in blood of immature female rat after 1 hr administration of 3 micro Ci (111 kBq) in the absence of 60 microg estradiol; type: ADME, organism-based; conditions: in vivo; method in brief: as §2

CO[C@H]1C[C@@]2(C)[C@@H](CC[C@@]2(O)/C=C/I)[C@@H]2CCc3cc(O)c(F)cc3[C@H]21
ID/g (Rattus norvegicus [1]): 224% | ID/g (Rattus norvegicus [2]): 3.5% | ID/g (Rattus norvegicus [3]): 3.34% | ID/g (Rattus norvegicus [4]): 1.22% | ID/g (Rattus norvegicus [5]): 571% | uterus to blood %ID/g ratio (unitless) (Rattus norvegicus [6]): 8.28% | ID/g (Rattus norvegicus [7]): 1.44% | RBA [8]: 13.5 | uterus to nontarget tissue ratio (Rattus norvegicus [9]): 8.56% | uterus-to-nontarget tissue uptake ratio (Rattus norvegicus [10]): 4.78% | Uterus-to-blood radioactivity ratio (dimensionless) (Rattus norvegicus [11]): 10.45% | uterus to nontarget tissue ratio (Rattus norvegicus [12]): 6.75% | ID/g (Rattus norvegicus [13]): 1.82% | ID/g (Rattus norvegicus [14]): 0.87% | ID/g (Rattus norvegicus [15]): 0.45% | ID/g (Rattus norvegicus [16]): 1.2% | ID/g (Rattus norvegicus [17]): 0.51% | ID/g (Rattus norvegicus [18]): 0.45% | ID/g (Rattus norvegicus [19]): 0.8% | ID/g (Rattus norvegicus [20]): 3.11% | ID/g (Rattus norvegicus [21]): 1.58% | ID/g (Rattus norvegicus [22]): 0.95% | ID/g (Rattus norvegicus [23]): 0.13% | ID/g (Rattus norvegicus [24]): 4.31% | ID/g (Rattus norvegicus [25]): 0.38% | ID/g (Rattus norvegicus [26]): 1.02% | ID/g (Rattus norvegicus [27]): 0.07% | ID/g (Rattus norvegicus [28]): 3.56% | ID/g (Rattus norvegicus [29]): 0.96% | ID/g (Rattus norvegicus [30]): 0.45%

C[C@]12CC[C@@H]3c4ccc(O)c(F)c4CC[C@H]3[C@@H]1CC[C@@]2(O)/C=C/I
ID/g (Rattus norvegicus [1]): 71.61% | ID/g (Rattus norvegicus [2]): 2.91% | ID/g (Rattus norvegicus [3]): 2.97% | ID/g (Rattus norvegicus [4]): 0.75% | ID/g (Rattus norvegicus [5]): 385% | uterus to blood %ID/g ratio (unitless) (Rattus norvegicus [6]): 4.56% | ID/g (Rattus norvegicus [7]): 0.93% | RBA [8]: 55.9 | uterus to nontarget tissue ratio (Rattus norvegicus [9]): 10.41% | uterus-to-nontarget tissue uptake ratio (Rattus norvegicus [10]): 6.39% | Uterus-to-blood radioactivity ratio (dimensionless) (Rattus norvegicus [11]): 2.76% | uterus to nontarget tissue ratio (Rattus norvegicus [12]): 5.4% | ID/g (Rattus norvegicus [13]): 1.59% | ID/g (Rattus norvegicus [14]): 0.46% | ID/g (Rattus norvegicus [15]): 0.3% | ID/g (Rattus norvegicus [16]): 0.43% | ID/g (Rattus norvegicus [17]): 0.28% | ID/g (Rattus norvegicus [18]): 0.14% | ID/g (Rattus norvegicus [19]): 0.36% | ID/g (Rattus norvegicus [20]): 1.21% | ID/g (Rattus norvegicus [21]): 0.87% | ID/g (Rattus norvegicus [22]): 0.89% | ID/g (Rattus norvegicus [23]): 0.1% | ID/g (Rattus norvegicus [24]): 1.14% | ID/g (Rattus norvegicus [25]): 0.96% | ID/g (Rattus norvegicus [26]): 0.58% | ID/g (Rattus norvegicus [27]): 0.06% | ID/g (Rattus norvegicus [28]): 2.2% | ID/g (Rattus norvegicus [29]): 0.59% | ID/g (Rattus norvegicus [30]): 0.78%

C[C@@H]1Cc2c(ccc(O)c2F)[C@H]2CC[C@@]3(C)[C@@H](CC[C@@]3(O)/C=C\I)[C@H]12
ID/g (Rattus norvegicus [1]): 145% | ID/g (Rattus norvegicus [2]): 1.35% | ID/g (Rattus norvegicus [3]): 1.3% | ID/g (Rattus norvegicus [4]): 0.67% | ID/g (Rattus norvegicus [5]): 898% | uterus to blood %ID/g ratio (unitless) (Rattus norvegicus [6]): 10.6% | ID/g (Rattus norvegicus [7]): 1.07% | RBA [8]: 36.8 | ID/g (Rattus norvegicus [9]): 9.44% | ID/g (Rattus norvegicus [10]): 5.41% | Uterus-to-blood radioactivity ratio (dimensionless) (Rattus norvegicus [11]): 16.64% | uterus to nontarget tissue ratio (Rattus norvegicus [12]): 17.02% | ID/g (Rattus norvegicus [13]): 1.42% | ID/g (Rattus norvegicus [14]): 0.45% | ID/g (Rattus norvegicus [15]): 0.89% | ID/g (Rattus norvegicus [16]): 3.45% | ID/g (Rattus norvegicus [17]): 0.48% | ID/g (Rattus norvegicus [18]): 0.34% | ID/g (Rattus norvegicus [19]): 0.72% | ID/g (Rattus norvegicus [20]): 1.36% | ID/g (Rattus norvegicus [21]): 0.79% | ID/g (Rattus norvegicus [22]): 0.71% | ID/g (Rattus norvegicus [23]): 0.24% | ID/g (Rattus norvegicus [24]): 1.39% | ID/g (Rattus norvegicus [25]): 0.39% | ID/g (Rattus norvegicus [26]): 0.44% | ID/g (Rattus norvegicus [27]): 0.16% | ID/g (Rattus norvegicus [28]): 1.18% | ID/g (Rattus norvegicus [29]): 0.85% | ID/g (Rattus norvegicus [30]): 0.44%
